Key:
Rattus norvegicus [1] = assay: Natriuretic activity in rats at 81 mg/kg of dosage; mequiv of Na; type: functional
Method in brief: (§1)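 Rats housed three per metabolism cage received placebo vehicle or compound as a suspension in a final volume of 5.0 mL orally, with placebo groups run concurrently. Urine was collected over 0–5 h and analysed for Na+, K+ and Cl− by standard methods. Values are mequiv per cage, given as geometric means of three cages per dose level.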

[2] = Compound was tested for natriuretic activity in chimpanzee at 5 mg/kg dose activity is measured as ratio of clearance of urate / […]; Curate/Cinulin; type: functional
Method in brief: (§2)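 Inulin iv gave GFR; urate and inulin clearances and Na+, K+, Cl- excretion were measured by AutoAnalyzer. Controls were three 20-min periods; compound was given orally in aqueous solution via nasal catheter. Response was the mean of eight 15-20 min periods, reported as treatment minus control from single experiments.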

Rattus norvegicus [3] = assay: Natriuretic activity in rats at 3 mg/kg of dosage; mequiv of Na; type: functional; method in brief: as §1
Canis familiaris [4] = assay: Diuretic activity in dogs following 5 mg/kg oral administration.
Canis familiaris [5] = assay: Compound was tested for diuretic activity in dogs at 5 mg/kg dose after intravenous administration measured as microequivalent of K+/minute; 6/35 (Control/Drug treated); type: functional, Canis lupus familiaris, Urine
Method in brief: (§3)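 Intravenous dog clearance study. A priming iv injection of 1.5 mL/kg isoosmotic pH 7.4 phosphate buffer (20 mg PO4/kg) was given first. This was followed by infusion of 3 mL/min pH 7.4 buffer containing 4% mannitol (6.9 mg PO4/min) throughout the experiment. Urinary Na+, K+ and Cl- were measured by standard methods. Each value is the mean of the two highest consecutive 15-min collections.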

Rattus norvegicus [6] = assay: Natriuretic activity in rats at 9 mg/kg of dosage; mequiv of Na; type: functional; method in brief: as §1
Rattus norvegicus [7] = assay: Natriuretic activity in rats at 27 mg/kg of dosage; mequiv of Na; type: functional; method in brief: as §1
Canis familiaris [8] = assay: Compound was tested for diuretic activity in dogs at 5 mg/kg dose after oral administration measured as microequivalent of Na+/minute; type: functional, Canis lupus familiaris, Urine
Method in brief: (§4)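 Oral dog test: water loading (250 mL po, then 500 mL 1 h later). One hour later bladders were emptied by catheter and compound or placebo given in gelatin capsules. Dogs were kept in metabolism cages. Voided urine plus catheterized bladder urine was pooled at 5 h, and Na+, K+ and Cl- were measured by standard methods. Geometric means are reported.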

Canis familiaris [9] = assay: Compound was tested for diuretic activity in dogs at 5 mg/kg dose after intravenous administration measured as microequivalent of Cl-/minute; 43/54 (Control/Drug treated); type: functional, Canis lupus familiaris, Urine; method in brief: as §3
Canis familiaris [10] = assay: Compound was tested for diuretic activity in dogs at 5 mg/kg dose after oral administration measured as microequivalent of Cl-/minute; type: functional, Canis lupus familiaris, Urine; method in brief: as §4
Canis familiaris [11] = assay: Compound was tested for diuretic activity in dogs at 5 mg/kg dose after intravenous administration measured as microequivalent of Na+/minute; 11/118 (Control/Drug treated); type: functional, Canis lupus familiaris, Urine
Pan troglodytes = assay: Compound was tested for natriuretic activity in chimpanzee at 5 mg/kg dose activity is measured as microequivalent of Na+/minute; muequiv of Na+/min; type: functional; method in brief: as §2
Canis familiaris [12] = assay: Compound was tested for diuretic activity in dogs at 5 mg/kg dose after oral administration measured as microequivalent of K+/minute; type: functional, Canis lupus familiaris, Urine; method in brief: as §4
Canis familiaris [13] = assay: Compound was tested for diuretic activity in dogs at 5 mg/kg dose after intravenous administration measured as microequivalent of K+/minute; 9/46 (Control/Drug treated); type: functional, Canis lupus familiaris, Urine; method in brief: as §3
Canis familiaris [14] = assay: Compound was tested for diuretic activity in dogs at 5 mg/kg dose after intravenous administration, activity is expressed as urine volume; 0.6/6; type: functional, Canis lupus familiaris
Rattus norvegicus [15] = assay: Compound was tested for natriuretic activity in rats at 27 mg/kg of dosage; type: functional; method in brief: as §1
Canis familiaris [16] = assay: Compound was tested for diuretic activity in dogs at 5 mg/kg dose after intravenous administration measured as microequivalent of Na+/minute; 13/565 (Control/Drug treated); type: functional, Canis lupus familiaris, Urine
Canis familiaris [17] = assay: Compound was tested for diuretic activity in dogs at 5 mg/kg dose after intravenous administration measured as microequivalent of Cl-/minute; 2/612 (Control/Drug treated); type: functional, Canis lupus familiaris, Urine; method in brief: as §3
Canis familiaris [18] = assay: Compound was tested for diuretic activity in dogs at 5 mg/kg dose after intravenous administration measured as microequivalent of Na+/minute; 46/767 (Control/Drug treated); type: functional, Canis lupus familiaris, Urine
Canis familiaris [19] = assay: Compound was tested for diuretic activity in dogs at 5 mg/kg dose after intravenous administration measured as microequivalent of K+/minute; 6/36 (Control/Drug treated); type: functional, Canis lupus familiaris, Urine; method in brief: as §3
Canis familiaris [20] = assay: Compound was tested for diuretic activity in dogs at 5 mg/kg dose after intravenous administration measured as microequivalent of Cl-/minute; 5/102 (Control/Drug treated); type: functional, Canis lupus familiaris, Urine; method in brief: as §3
Canis familiaris [21] = assay: Compound was tested for diuretic activity in dogs at 5 mg/kg dose after intravenous administration measured as microequivalent of Na+/minute; 20/108 (Control/Drug treated); type: functional, Canis lupus familiaris, Urine
Canis familiaris [22] = assay: Compound was tested for diuretic activity in dogs at 5 mg/kg dose after oral administration, activity is expressed as urine volume
Canis familiaris [23] = assay: Compound was tested for diuretic activity in dogs at 5 mg/kg dose after intravenous administration measured as microequivalent of Cl-/minute (Control/Drug treated); type: functional, Canis lupus familiaris, Urine; settings: in the assay text read “oral” for “intravenous”
Canis familiaris [24] = assay: Compound was tested for diuretic activity in dogs at 5 mg/kg dose after intravenous administration measured as microequivalent of K+/minute (Control/Drug treated); type: functional, Canis lupus familiaris, Urine; settings: in the assay text read “oral” for “intravenous”
Canis familiaris [25] = assay: Compound was tested for diuretic activity in dogs at 5 mg/kg dose after oral administration measured as microequivalent of Na+/minute
Canis familiaris [26] = assay: Compound was tested for diuretic activity in dogs at 5 mg/kg dose after intravenous administration measured as microequivalent of K+/minute; 4/19 (Control/Drug treated); type: functional, Canis lupus familiaris, Urine; method in brief: as §3

For `O=C(c1cccs1)c1cc2c(c(Cl)c1Cl)O[C@@H](C(=O)O)C2`, the Oral activity (Rattus norvegicus [1]) was 29, the Ratio [2] was 0.454 and the Oral activity (Rattus norvegicus [3]) was 48. For the same compound, the Urine volume (Canis familiaris [4]) was 233 mL, the K+ excretion (Canis familiaris [5]) was 35 µequiv/min and the Oral activity (Rattus norvegicus [6]) was 38. It also gave an Oral activity (Rattus norvegicus [7]) of 41, an Oral activity (Canis familiaris [8]) of 4.8 and a Cl- excretion (Canis familiaris [9]) of 54 µequiv/min. For the same compound, the Oral activity (Canis familiaris [10]) was 4.3, the Na+ excretion (Canis familiaris [11]) was 118 µequiv/min and the Oral activity (Pan troglodytes) was 95. The Oral activity (Canis familiaris [12]) was 2.5.
`O=C(O)C1Cc2cc(Cc3cccs3)c(Cl)c(Cl)c2O1` (stereo not given) showed an Oral activity (Rattus norvegicus [1]) of 21, a Ratio [2] of 0.185 and an Oral activity (Rattus norvegicus [3]) of 7. For the same compound, the K+ excretion (Canis familiaris [13]) was 46 µequiv/min, the Urine volume (Canis familiaris [14]) was 0.6 mL/min and the Oral activity (Rattus norvegicus [15]) was 19. For the same compound, the Urine volume (Canis familiaris [4]) was 433 mL, the Oral activity (Rattus norvegicus [6]) was 19 and the Na+ excretion (Canis familiaris [16]) was 565 µequiv/min. It also gave an Oral activity (Canis familiaris [8]) of 30.1, a Cl- excretion (Canis familiaris [17]) of 612 µequiv/min and an Oral activity (Canis familiaris [10]) of 40.6. For the same compound, the Oral activity (Pan troglodytes) was 206 and the Oral activity (Canis familiaris [12]) was 7.4.
For `O=C(c1cnsn1)c1cc2c(c(Cl)c1Cl)OC(C(=O)O)C2` (stereo not given), the Oral activity (Rattus norvegicus [1]) was 284, the Ratio [2] was 0.096 and the Na+ excretion (Canis familiaris [18]) was 767 µequiv/min. It also gave an Oral activity (Rattus norvegicus [3]) of 38, an Oral activity (Rattus norvegicus [6]) of 82 and an Oral activity (Rattus norvegicus [7]) of 230. The Oral activity (Pan troglodytes) was 88.
Compound `O=C(Cc1ccccc1)c1cc2c(c(Cl)c1Cl)OC(C(=O)O)C2` (stereo not given) has an Oral activity (Rattus norvegicus [1]) of 173, a K+ excretion (Canis familiaris [19]) of 36 µequiv/min and a Ratio [2] of 0.315. It also gave an Oral activity (Rattus norvegicus [3]) of 25, an Oral activity (Rattus norvegicus [6]) of 80 and an Oral activity (Rattus norvegicus [7]) of 126. The Cl- excretion (Canis familiaris [20]) was 102 µequiv/min, the Oral activity (Pan troglodytes) was 513 and the Na+ excretion (Canis familiaris [21]) was 108 µequiv/min.
Work on `O=CC1Cc2cc(C(=O)c3cccs3)c(Cl)c(Cl)c2O1` (stereo not given) yielded an Oral activity (Canis familiaris [22]) of 337 mL, an Oral activity (Rattus norvegicus [1]) of 144 and an Oral activity (Canis familiaris [23]) of 21.6. For the same compound, the Oral activity (Canis familiaris [24]) was 3.1, the Oral activity (Rattus norvegicus [3]) was 74 and the Urine volume (Canis familiaris [4]) was 337 mL. It also gave an Oral activity (Rattus norvegicus [6]) of 84, an Oral activity (Rattus norvegicus [7]) of 107 and an Oral activity (Canis familiaris [8]) of 16.3. The Oral activity (Canis familiaris [10]) was 21.6, the Oral activity (Canis familiaris [25]) was 16.3 and the Oral activity (Canis familiaris [12]) was 3.1.
For `O=C(c1ccccc1)c1cc2c(c(Cl)c1Cl)OC(C(=O)O)C2` (stereo not given), the Oral activity (Rattus norvegicus [1]) was 119, the Oral activity (Rattus norvegicus [3]) was 59 and the Oral activity (Rattus norvegicus [6]) was 85. The Oral activity (Rattus norvegicus [7]) was 117 and the K+ excretion (Canis familiaris [26]) was 19 µequiv/min.

Reference: ChEMBL document CHEMBL1121663, “(Acylaryloxy)acetic acid diuretics. 3. 2,3-Dihydro-5-acyl-2-benzofurancarboxylic acids, a new class of uricosuric diuretics” (1981)
